Assay results from ChEMBL document CHEMBL4145675, “2-Phenylquinoline S. aureus NorA Efflux Pump Inhibitors: Evaluation of the Importance of Methoxy Group Introduction” (J Med Chem, 2018).
≈ marks a conversion by molar mass, not a printed value. Calls of active or inactive are those of the source. No cut-off for these calls is given here.

What was measured:
[1] = Selectivity index, ratio of CC50 for human HepG2 cells to inhibition of NorA in Staphylococcus aureus SA-1199B expressing GrlA A116E mutant assessed as minimal potentiating drug concentration causing 8 fold reduction in ciprofloxacin MIC by microdilution method based Checkerboard assay; type: toxicity; details: read-out: Selectivity Index
Outline: (§1)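 CC50 cells (HepG2 for […], THP-1 for […]) were grown to confluence in RPMI 1640 with 10% FCS, penicillin and streptomycin. They were exposed 24 h at 37 °C to 0–250 µg/mL. Viability was read by ATP bioluminescence, triplicate. CC50 is the concentration reducing cell number 50% versus untreated.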

[2] = tested on: Staphylococcus aureus; experiment: Antimicrobial activity against NorA deficient Staphylococcus aureus SA-K1902 by microdilution method; type: organism-based; details: in vivo
Outline: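 CLSI broth microdilution MIC of the compound alone. Strains: SA-K1902 (norA deleted), SA-K2378 (SA-K1902 carrying norA plus its promoter on multicopy plasmid pCU1), SA-1199B (norA overexpressing, GrlA A116E).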

[3] = biological target: T1, Cytochrome P450 3A4 (Homo sapiens, UniProt P08684); experiment: Inhibition of human recombinant CYP3A4 at 1 uM using beetle D-luciferin as substrate by CYP450-Glo assay; type: ADME; details: recombinant enzyme
T1 sequence (P08684 whole entry): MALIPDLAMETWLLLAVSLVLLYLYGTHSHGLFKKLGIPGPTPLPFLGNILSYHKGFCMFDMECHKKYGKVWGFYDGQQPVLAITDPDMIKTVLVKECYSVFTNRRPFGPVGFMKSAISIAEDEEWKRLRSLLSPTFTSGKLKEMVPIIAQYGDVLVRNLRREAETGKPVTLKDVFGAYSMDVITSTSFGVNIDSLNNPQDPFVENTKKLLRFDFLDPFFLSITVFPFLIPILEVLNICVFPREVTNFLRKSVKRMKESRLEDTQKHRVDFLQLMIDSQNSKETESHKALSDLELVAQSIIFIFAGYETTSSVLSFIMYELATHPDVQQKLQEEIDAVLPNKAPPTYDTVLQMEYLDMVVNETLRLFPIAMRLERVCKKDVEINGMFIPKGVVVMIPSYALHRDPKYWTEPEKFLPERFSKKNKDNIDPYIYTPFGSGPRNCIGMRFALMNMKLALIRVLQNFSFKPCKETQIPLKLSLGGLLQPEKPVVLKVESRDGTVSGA
Outline: (§2)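 Luminescent P450-Glo assay in which recombinant human CYP3A4 or CYP2D6 converts a beetle D-luciferin derivative to D-luciferin. Compound was tested at 1 and 10 µM.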

[4] = biological target: T2, Quinolone resistance protein NorA (Staphylococcus aureus) (UniProt P0A0J7); experiment: Inhibition of NorA in Staphylococcus aureus SA-K2378 assessed as synergistic potentiation of ciprofloxacin-induced antimicrobial activity at 0.78 to 100 ug/ml by microdilution method based Checkerboard assay
T2 sequence (whole entry): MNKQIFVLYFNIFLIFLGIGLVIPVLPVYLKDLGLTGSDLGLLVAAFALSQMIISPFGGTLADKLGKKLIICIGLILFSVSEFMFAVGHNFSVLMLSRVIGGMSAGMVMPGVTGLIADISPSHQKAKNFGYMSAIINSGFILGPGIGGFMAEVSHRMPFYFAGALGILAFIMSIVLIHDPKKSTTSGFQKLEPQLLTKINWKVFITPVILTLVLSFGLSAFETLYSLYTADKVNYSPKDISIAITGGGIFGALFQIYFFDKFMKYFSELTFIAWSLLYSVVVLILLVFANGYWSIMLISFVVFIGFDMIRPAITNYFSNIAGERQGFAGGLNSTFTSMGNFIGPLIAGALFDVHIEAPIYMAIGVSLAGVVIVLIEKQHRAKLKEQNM

[5] = biological target: T2, Quinolone resistance protein NorA (Staphylococcus aureus); experiment: Inhibition of NorA in Staphylococcus aureus SA-1199B expressing GrlA A116E mutant assessed as reduction in EtBr efflux at 50 uM incubated for 5 mins by fluorescence based assay
Outline: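 Cells were grown overnight in cation-supplemented Mueller-Hinton broth at 35 °C and subcultured to OD600 0.7–0.8. They were loaded at OD600 0.8 with 25 µM EtBr plus 100 µM CCCP (final) for 20 min at room temperature. Cells were then resuspended in fresh broth with or without compound, 50 µM for the single-point screen or a concentration series for IC50. Fluorescence (ex 485/em 645 nm) was read for 5 min. Inhibition was calculated from the fluorescence decrease versus untreated cells. Biological triplicate, each run twice.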

[6] = tested on: Staphylococcus aureus; experiment: Induction of membrane depolarization in Staphylococcus aureus SA-1199B expressing wild type norA at 1 ug/ml incubated for 30 mikns by DiOC2(3) fluorescent probe based cytofluorimetry; type: organism-based; details: in the assay text read “overexpressing norA” for “expressing wild type norA”
Outline: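 SA-1199B was grown in MHB at 37 °C to OD600 0.6, washed, and diluted to 1×10^6 CFU/mL in filtered PBS. DiOC2(3) was added at 30 µM final, and compound at 1, 5 or 10 µg/mL for 30 min. CCCP 5 µM final served as positive control. Flow cytometry with 488 nm excitation gave a red/green ratio normalized to the DiOC2(3) blank, expressed as % depolarized versus drug-free control.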

[7] = Drug metabolism in mouse liver microsomes assessed as compound demethylation at 50 uM in presence of NADPH regenerating system incubated for 120 mins by UPLC/MS analysis; type: ADME, microsome; details: 2 h, in the assay text read “hydroxylation and ring opening” for “demethylation”
Outline: (§3)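 1 mg/mL mouse liver microsomes in 0.1 M Tris-HCl pH 7.4 with test compound at 50 µM, DMSO up to ~3%. Preincubated 5 min at 37 °C, then started with NADPH regeneration system. Stopped at 120 min with cold methanol and centrifuged. Supernatant analysed by UPLC/MS (ESI, tandem quadrupole).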

[8] = biological target: T1, Cytochrome P450 3A4; experiment: (§4) Inhibition of human recombinant CYP3A4 at 10 uM using beetle D-luciferin as substrate by CYP450-Glo assay; type: ADME; details: recombinant enzyme, 10 µM; outline: as §2
[9] = Selectivity index, ratio of CC50 for human THP1 cells to inhibition of NorA in Staphylococcus aureus SA-1199B expressing GrlA A116E mutant assessed as minimal potentiating drug concentration causing 8 fold reduction in ciprofloxacin MIC by microdilution method based Checkerboard assay; type: toxicity; details: read-out: Selectivity Index; outline: as §1
[10] = Drug metabolism in mouse liver microsomes assessed as compound oxidation at 50 uM in presence of NADPH regenerating system incubated for 120 mins by UPLC/MS analysis; type: ADME, microsome; details: 2 h; outline: as §3
[11] = biological target: T3, Multidrug export protein MepA (Staphylococcus aureus (strain NCTC 8325)) (UniProt Q2G140); experiment: Inhibition of MepA in Staphylococcus aureus SA-K2886 assessed as synergistic potentiation of EtBr-induced antimicrobial activity by measuring […] at 3.13 ug/ml by microdilution method based Checkerboard assay (reference value: 25 ug/ml)
T3 sequence (whole entry): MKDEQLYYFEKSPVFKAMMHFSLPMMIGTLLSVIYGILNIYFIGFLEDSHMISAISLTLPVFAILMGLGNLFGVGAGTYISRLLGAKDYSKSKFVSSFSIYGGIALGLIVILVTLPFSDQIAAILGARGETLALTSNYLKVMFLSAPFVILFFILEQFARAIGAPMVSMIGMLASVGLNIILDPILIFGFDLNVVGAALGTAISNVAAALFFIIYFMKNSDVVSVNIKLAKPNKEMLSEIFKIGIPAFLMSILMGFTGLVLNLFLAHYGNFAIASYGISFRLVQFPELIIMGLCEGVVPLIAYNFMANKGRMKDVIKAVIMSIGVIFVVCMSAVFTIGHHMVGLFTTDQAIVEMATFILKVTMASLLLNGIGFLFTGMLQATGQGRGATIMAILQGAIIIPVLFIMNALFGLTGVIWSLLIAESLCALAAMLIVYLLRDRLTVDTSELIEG
Outline: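 Checkerboard combination of EtBr with compound, using broth microdilution MICs. SA-K2886 (norA-deleted, pALC2073-mepA) and SA-K2885 (norA-deleted, empty pALC2073) were run with 0.05 µg/mL tetracycline in all experiments to induce the xyl/tetO promoter.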

[12] = biological target: CYP3A4 (Homo sapiens, UniProt P08684); experiment: as §4; type: ADME; details: recombinant CYP3A4, probe beetle D-luciferin; outline: as §2
CYP3A4, sequence (P08684 whole entry): as the sequence (P08684 whole entry) above

[13] = Drug metabolism in mouse liver microsomes assessed as compound hydroxylation at 50 uM in presence of NADPH regenerating system incubated for 120 mins by UPLC/MS analysis; type: ADME, microsome; details: 2 h; outline: as §3

SMILES | selectivity ratio [1] | MIC [2] [µg/mL] | inhibition (INH) [3] | inhibition [4] | inhibition [5] [%] | Activity [6] [%] | Drug metabolism [7] | inhibition (INH) [8] | selectivity ratio [9] | Drug metabolism [10] | MIC [11] [µg/mL] | inhibition at 10 µM [12] [%] | Drug metabolism [13]
CCCOc1ccc(-c2cc(OCCN3CCCCC3)c3cc(OC)ccc3n2)cc1 | 50 | 25 (≈ 59.4 µM) | Not Active | Active | 97.6 | < 10 | Metabolite_Detected | Not Active | > 128 |  |  |  | 
CCCOc1ccc(-c2cc(OCCN3CCc4cc(OC)c(OC)cc4C3)c3cc(OC)c(OC)cc3n2)cc1 | 95 | 100 (≈ 179 µM) | Not Active | Active | 94.1 | < 20 |  |  |  | Metabolite_Detected | < 1.56 | ≤ 60 | Metabolite_Detected
